Screening results as filed in PubChem BioAssay.
miR122 inh – miR-122 Renilla sensor signal increase in Huh7, primary screen, miR-122 inhibitor project, cell-based, single point, plate reader; hit rate 0.3% among 340,000; Huh7 miR-122 Renilla luciferase sensor, 48 h; neutral wells = 0, positive control = 100; activation (reporter increase), % at 12.5 µM; AID 602342, 2012;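 active = mean replicate activation score at least 90 and every replicate individually at or above 90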;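 also: higher luciferase means less miR-122 activity so hits act as miR-122 inhibitors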
CAL PDZ FP-1 – untagged CAL PDZ binding inhibitors, primary screen, biochemical, fluorescence polarization, HTS; Golgi-associated PDZ and coiled-coil motif-containing protein (Homo sapiens), Q9HD26; purified CAL PDZ, TMR-peptide fluorescence polarization, 1 h; inhibition, % at 24.9 µM; hit rate 0.92% among 300,000;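 active = mean inhibition of at least 30% with at least half of replicates also reaching 30%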
PvdQ acylase – P. aeruginosa PvdQ acylase inhibitors, primary screen, biochemical, fluorescence, plate reader and imaging, single point. inhibition, % at 10 µM. purified PvdQ acylase. hit rate 0.063% among 340,000. PvdQ acylase [Pseudomonas aeruginosa LESB58]; in the data active = inhibition above about 30%, passing the limit was not always enough
CAL PDZ FP-2 – CAL PDZ peptide-binding inhibitors, primary screen, biochemical, fluorescence polarization, Cer-tagged CAL PDZ, HTS | purified CAL PDZ, TMR-peptide fluorescence polarization, 1 h | inhibition, % at 20 µM | hit rate 0.02% among 330,000;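 active = highest replicate inhibition of at least 40%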
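Material: tagged CAL PDZ protein CerCALP, purified; buffer or medium: sodium phosphate/NaCl buffer pH 7.4 with TCEP, IgG, Thesit; also added: fluorescent TMR peptide probe; schedule: 1 h incubation at room temperature before polarization reading; technique: fluorescence polarization from S- and P-plane intensities, G-factor corrected; control set: unlabelled peptide and DMSO controls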
Hits are given with their value; . = inactive; / = no result shown; + = active, no number; [ ] = dose if it differs, or a comment. A selection: hits, their analogues and other compounds. The true share with any hit is near 0.95%.

SMILES	miR122 inh	CAL PDZ FP-1	PvdQ acylase	CAL PDZ FP-2
Cc1ccccc1Nc1nc(N)nc(CN2C(=O)NC3(CCCCC3C)C2=O)n1 (stereo not given)	.	50	.	.
Cc1cc(C)c(C)c(S(=O)(=O)NCc2cccnc2)c1C	.	/	.	.
Cc1ccc(C(=O)OCC(=O)NCC2CCCO2)c(C)c1 (stereo not given)	/	.	.	.
COc1ccc(-n2nnc3c(=O)n(CC(=O)N4CCCc5ccccc54)cnc32)cc1	/	.	.	.
COc1ccc(OCC(=O)Nc2nc3c(s2)CCCC3)cc1	.	72	.	.
Cc1noc(C)c1NC(=O)Nc1cccc2c1O[C@H](CN(C)Cc1ccccc1)[C@@H](C)CN([C@@H](C)CO)C2=O	.	/	/	/
NC(=O)CSc1nnc(-c2cccnc2)n1Cc1ccccc1	.	.	.	.
N#CC1=C(N)Oc2n[nH]c(-c3cccnc3)c2C1c1ccc([N+](=O)[O-])o1 (stereo not given)	/	51.3	.	.
CN(N=C(c1ccccc1)c1ccccc1)c1ccccc1	/	.	.	.
CCOc1ccc(Cl)cc1S(=O)(=O)N1CCC(C(=O)NCc2ccco2)CC1	.	98	.	.
O=C(COC(=O)/C=C/c1ccccc1)Nc1ccc(Cl)cn1	.	.	.	.
COc1ccccc1NC(=O)C(=O)N/N=C(\C)CC(=O)Nc1ccccc1C(F)(F)F	/	44.4	.	.
COc1cc(C)c(Cl)c(C)c1S(=O)(=O)NCc1cccnc1	121.3	.	.	.
COc1cc(OC)c(N(C)S(=O)(=O)c2cccc(C(=O)OCc3c(C)noc3C)c2)cc1Cl	/	.	.	.
O=C(/C=C/c1cccs1)c1cc(Cl)ccc1O	.	/	77	.
O=C(CN1C(=O)c2ccccc2C1=O)N1CCN(c2ccccc2)CC1	.	40	.	.
CCN(CC)S(=O)(=O)c1ccc2[nH]cc(C(=O)NCCCN3CCCCC3C)c(=O)c2c1 (stereo not given)	/	.	.	.
CCOc1ccc(S(=O)(=O)NCc2ccco2)c2ccccc12	122	.	.	.
CCOC(=O)CN1C(=O)c2ccccc2C1=O	.	51	.	.
COc1ccc(Cl)cc1N(CC(=O)N1CCCC1)S(=O)(=O)c1ccc(C)cc1	141	/	.	.
Cc1cc(C)c2c3c(sc2n1)C(=O)N(c1ccccc1C)CC(=O)N3	/	73.9	.	.
CCOc1ncccc1C(=O)N=c1sccn1C	.	.	.	.
CN1CC(c2ccccn2)C2(SC(=S)N(Cc3ccccc3)C2=O)C12C(=O)Nc1ccccc12 (stereo not given)	.	.	.	/
Cc1cc(OCC(=O)NCc2ccccn2)c2c(C)cc(=O)oc2c1	.	47.1	.	.
Cc1cc(C)c(S(=O)(=O)NCc2ccc3c(c2)OCO3)c(C)c1	.	69	.	/
SMILES	miR122 inh	CAL PDZ FP-1	PvdQ acylase	CAL PDZ FP-2
COc1ccc(NS(=O)(=O)c2cc(NC(=O)COc3ccc(OC)cc3)ccc2N2CCOCC2)cc1	109.6	/	.	.
C/C(CC(=O)Nc1ccccc1C(F)(F)F)=N\NC(=O)c1cnccn1	/	.	.	.
COc1ccc(N=Nc2ccc(N)nc2N)cc1	.	.	.	.
COc1cc(C(=O)Oc2ccccc2/C=N/NC(=O)c2ccc(Cl)cc2Cl)cc(OC)c1OC	.	.	.	.
COc1ccccc1N(CC(=O)N1CCN(c2ccc(F)cc2)CC1)S(=O)(=O)c1ccc(C)cc1	.	55	.	.
CC(=O)NC1C(OCc2cccc(Br)c2)OC(COC(C)=O)C(OC(C)=O)C1OC(C)=O (stereo not given)	.	/	.	.
COc1ccccc1CN(C)CC(=O)Nc1cccc2ccccc12	.	.	.	.
Cc1ccc2cc3c(N)c(C(=O)N4CCOCC4)sc3nc2c1	.	52.9	.	.
COc1cc(NS(=O)(=O)c2cc3c(cc2C)NC(=O)CO3)cc(OC)c1	101.4	/	.	.
CCCCCCCCCC(=O)N/N=C/c1ccc(C)s1	/	49.4	.	.
COc1cc(C)c(Cl)cc1S(=O)(=O)NCc1ccco1	105	.	.	.
O=C1c2ccccc2C(=O)N1CCC(=O)N1CCc2ccccc21	.	.	.	.
Cc1ccc2c(CN3CCCCC3)cc(=O)oc2c1C	.	.	.	.
Cc1nnc(NC(=O)CN2C(=O)NC3(CCCC3)C2=O)s1	/	.	.	.
COc1cccc(CN2CC(C(=O)NCCc3ccccc3C(F)(F)F)CCC2=O)c1 (stereo not given)	.	57	.	.
O=C(NCc1ccc2c(c1)OCO2)c1nc(Cn2cc(Br)cn2)no1	/	36.7	.	.
CCOc1ccc(NS(=O)(=O)c2cc3c(cc2C)N(C)CCO3)cc1	.	.	.	.
S=C(Nc1ccc(Oc2ccccc2)cc1)NC1CCCC1	/	.	.	.
O=C(NCC1CCCO1)c1ccc2c(=O)n(Cc3ccco3)c(SCC(=O)N3CCCC3)nc2c1 (stereo not given)	/	79	.	/
O=C(OCC(=O)N1CCC(Cc2ccccc2)CC1)c1ccccc1	/	31.2	.	.
CC(NC(=S)NC(=O)c1ccccc1Br)c1ccccc1 (stereo not given)	.	77	.	/
Cc1cc(C)c(S(=O)(=O)N2CCN=C2c2ccccc2)cc1C	100	.	.	.
Cc1ccc2cccc(NC(=O)c3ccc(Br)o3)c2n1	.	70	.	.
C[C@@H]1CN([C@@H](C)CO)C(=O)c2cccc(NS(=O)(=O)c3ccccc3)c2O[C@@H]1CN(C)Cc1ccc(C(=O)Nc2ccccc2N)cc1	180.9[16.7 µM]	/	/	/
CCc1ccc(NC(=O)c2cc(-c3ccc4c(c3)OCO4)on2)cc1	/	.	.	.
SMILES	miR122 inh	CAL PDZ FP-1	PvdQ acylase	CAL PDZ FP-2
c1ccc(-c2noc(CC3CCCCC3)n2)cc1	.	40.3	.	.
COC(=O)c1sccc1NC(=O)CSc1ccccc1NS(=O)(=O)c1ccccc1Cl	.	.	.	.
COc1ccccc1N(CC(=O)N1CCCC1)S(=O)(=O)c1ccc(C)cc1	/	.	.	.
Cc1ccc(NC(=O)NNC(=O)Cn2nc(-c3ccccc3)c(-c3ccccc3)c(C#N)c2=O)cc1	103.6	.	.	.
Cc1cc(=O)n(C)c(=O)n1CCCCCN1CCCC1	.	.	.	.
COc1ccc2o/c(=N\O)c(C(=O)Nc3ccc(C)cc3)cc2c1	/	79.6	.	.
CS(=O)(=O)c1ccc(C(=O)NC2CCCc3ccccc32)cc1 (stereo not given)	/	58	.	.
COc1cc(C2c3[nH]c4ccccc4c3CCN2Cc2cn(C)nc2C)ccc1F (stereo not given)	/	.	.	.
CC(C)(C)c1ccc(C(=O)NCCC(=O)NNC(=O)COc2ccc(F)cc2)cc1	.	33	.	.
